ChEMBL document CHEMBL1129059, “Antitumor properties of some 2-[(dimethylamino)methyl]phenylgold(III) complexes” (J Med Chem, 1996)

Tests used:
Type in all cases: functional, organism-based
Mus musculus [1] = assay: Compound was evaluated for antitumor activity (RTV) in HT1376 carcinoma Xenograft, at a dosage 6.25 mg/kg on day 14; set-up: dose 6.25 mg/kg
Outline: (§1)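 HT1376 tumor fragments implanted subcutaneously in nude mice flanks; mice with established palpable tumors randomized into groups of 6 (controls 10). Compounds given intraperitoneally as suspensions in 0.5% carboxymethylcellulose in 0.9% saline, on days 0, 7, 14 and 21. Tumor dimensions on days 0, 7, 14, 21, 28. RTV = 100(mean tumor volume at assessment)/(mean start volume).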

Mus musculus [2] = assay: Compound was evaluated for antitumor activity (RTV) in PNX/109/TC carcinoma Xenograft, at a dosage 10 mg/kg on day 21; set-up: dose 10 mg/kg
Outline: (§2)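 PXN/109/TC (CH1) ovarian tumor fragments implanted subcutaneously in nude mice flanks; established palpable tumors, groups of 6 (controls 10). Dosed intraperitoneally as suspension in arachis oil on days 0, 7, 14, 21. Tumors measured days 0, 7, 14, 21, 28. RTV = 100(mean tumor volume at assessment)/(mean start volume).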

Mus musculus [3] = assay: Compound was evaluated for antitumor activity (RTV) in PNX/109/TC carcinoma Xenograft, at a dosage 5 mg/kg on day 21; set-up: dose 5 mg/kg; outline: as §2
Mus musculus [4] = assay: Compound was evaluated for antitumor activity (T/C) in HT1376 carcinoma Xenograft, at a dosage 6.25 mg/kg on day 14; set-up: dose 6.25 mg/kg
Outline: (§3)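 Nude mice carrying subcutaneous flank HT1376 fragments; treatment began once tumors were established and palpable, randomized into groups of 6 treated and 10 control mice. Dosing was ip as a suspension in 0.5% carboxymethylcellulose in 0.9% saline on days 0, 7, 14 and 21, at the MTD and two 2-fold dilutions. Tumors were measured on days 0-28. RTV = 100(mean volume at assessment)/(mean start volume); T/C = treated RTV/control RTV.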

Mus musculus [5] = assay: Compound was evaluated for antitumor activity (RTV) in PNX/109/TC carcinoma Xenograft, at a dosage 5 mg/kg on day 14; set-up: dose 5 mg/kg; outline: as §2
Mus musculus [6] = assay: Compound was evaluated for antitumor activity (T/C) in HT1376 carcinoma Xenograft, at a dosage 6.25 mg/kg on day 7; set-up: dose 6.25 mg/kg; outline: as §3
Mus musculus [7] = assay: Compound was evaluated for antitumor activity (T/C) in PNX/109/TC carcinoma Xenograft, at a dosage 5 mg/kg on day 14; set-up: dose 5 mg/kg
Outline: (§4)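 PNX/109/TC (CH1) ovarian tumor fragments implanted subcutaneously in the flanks of nude mice. Once tumors were palpable, mice were randomized into 6 per treated group and 10 controls. Dosing was ip in arachis oil on days 0, 7, 14 and 21, at the MTD and two 2-fold dilutions, with tumor dimensions taken on days 0, 7, 14, 21 and 28. T/C is treated RTV over control RTV, with RTV relative to start volume.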

Mus musculus [8] = assay: Compound was evaluated for antitumor activity (RTV) in PNX/109/TC carcinoma Xenograft, at a dosage 5 mg/kg fon day 7; set-up: dose 5 mg/kg; outline: as §2
Mus musculus [9] = assay: Compound was evaluated for antitumor activity (T/C) in PNX/109/TC carcinoma Xenograft, at a dosage 10 mg/kg on day 7; set-up: dose 10 mg/kg; outline: as §4
Mus musculus [10] = assay: Compound was evaluated for antitumor activity (RTV) in HT1376 carcinoma Xenograft, at a dosage 12.5 mg/kg on day 28; set-up: dose 12.5 mg/kg; outline: as §1
Mus musculus [11] = assay: Compound was evaluated for antitumor activity (T/C) in HT1376 carcinoma Xenograft, at a dosage 25 mg/kg on day 28; set-up: dose 25 mg/kg; outline: as §3
Mus musculus [12] = assay: Compound was evaluated for antitumor activity (RTV) in HT1376 carcinoma Xenograft, at a dosage 6.25 mg/kg on day 7.; set-up: dose 6.25 mg/kg; outline: as §1
Mus musculus [13] = assay: Compound was evaluated for antitumor activity (RTV) in HT1376 carcinoma Xenograft, at a dosage 12.5 mg/kg on day 14; set-up: dose 12.5 mg/kg; outline: as §1
Mus musculus [14] = assay: Compound was evaluated for antitumor activity (RTV) in PNX/109/TC carcinoma Xenograft, at a dosage 20 mg/kg on day 14; set-up: dose 20 mg/kg; outline: as §2
Mus musculus [15] = assay: Compound was evaluated for antitumor activity (RTV) in HT1376 carcinoma Xenograft, at a dosage 25 mg/kg on day 28; set-up: dose 25 mg/kg; outline: as §1
Mus musculus [16] = assay: Compound was evaluated for antitumor activity (T/C) in PNX/109/TC carcinoma Xenograft, at a dosage 10 mg/kg on day 14; set-up: dose 10 mg/kg; outline: as §4
Mus musculus [17] = assay: Compound was evaluated for antitumor activity (RTV) in HT1376 carcinoma Xenograft, at a dosage 25 mg/kg on day 21; set-up: dose 25 mg/kg; outline: as §1
Mus musculus [18] = assay: Compound was evaluated for antitumor activity (RTV) in HT1376 carcinoma Xenograft, at a dosage 25 mg/kg on day 7; set-up: dose 25 mg/kg; outline: as §1
Mus musculus [19] = assay: Compound was evaluated for antitumor activity (T/C) in PNX/109/TC carcinoma Xenograft, at a dosage 5 mg/kg on day 21; set-up: dose 5 mg/kg; outline: as §4
Mus musculus [20] = assay: Compound was evaluated for antitumor activity (RTV) in PNX/109/TC carcinoma Xenograft, at a dosage 5 mg/kg on day 28; set-up: dose 5 mg/kg; outline: as §2
Mus musculus [21] = assay: Compound was evaluated for antitumor activity (RTV) in PNX/109/TC carcinoma Xenograft, at a dosage 10 mg/kg on day 14; set-up: dose 10 mg/kg; outline: as §2
Mus musculus [22] = assay: Compound was evaluated for antitumor activity (T/C) in HT1376 carcinoma Xenograft, at a dosage 12.5 mg/kg on day 21; set-up: dose 12.5 mg/kg
Outline: (§5)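 Subcutaneous HT1376 xenografts in nude mice, 6 per treated group and 10 controls. Intraperitoneal dosing as suspensions in 0.5% carboxymethylcellulose/0.9% saline on days 0, 7, 14, 21; tumors measured weekly to day 28. T/C = RTV of treated group / RTV of untreated control group; significance by t-test at the 5% level.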

Mus musculus [23] = assay: Compound was evaluated for antitumor activity (T/C) in HT1376 carcinoma Xenograft, at a dosage 25 mg/kg on day 14; set-up: dose 25 mg/kg; outline: as §5
Mus musculus [24] = assay: Compound was evaluated for antitumor activity (T/C) in PNX/109/TC carcinoma Xenograft, at a dosage 10 mg/kg on day 21; set-up: dose 10 mg/kg; outline: as §4
Mus musculus [25] = assay: Compound was evaluated for antitumor activity (RTV) in HT1376 carcinoma Xenograft, at a dosage 6.25 mg/kg on day 21; set-up: dose 6.25 mg/kg; outline: as §1
Mus musculus [26] = assay: Compound was evaluated for antitumor activity (RTV) in PNX/109/TC carcinoma Xenograft, at a dosage 20 mg/kg on day 28; set-up: dose 20 mg/kg; outline: as §2
Mus musculus [27] = assay: Compound was evaluated for antitumor activity (RTV) in PNX/109/TC carcinoma Xenograft, at a dosage 20 mg/kg on day 21; set-up: dose 20 mg/kg; outline: as §2
Mus musculus [28] = assay: Compound was evaluated for antitumor activity (T/C) in PNX/109/TC carcinoma Xenograft, at a dosage 20 mg/kg on day 7; set-up: dose 20 mg/kg; outline: as §4
Mus musculus [29] = assay: Compound was evaluated for antitumor activity (RTV) in HT1376 carcinoma Xenograft, at a dosage 6.25 mg/kg on day 28; set-up: dose 6.25 mg/kg; outline: as §1
Mus musculus [30] = assay: Compound was evaluated for antitumor activity (T/C) in HT1376 carcinoma Xenograft, at a dosage 12.5 mg/kg on day 7; set-up: dose 12.5 mg/kg; outline: as §5
Mus musculus [31] = assay: Compound was evaluated for antitumor activity (RTV) in PNX/109/TC carcinoma Xenograft, at a dosage 10 mg/kg on day 7; set-up: dose 10 mg/kg; outline: as §2
Mus musculus [32] = assay: Compound was evaluated for antitumor activity (T/C) in HT1376 carcinoma Xenograft, at a dosage 25 mg/kg on day 21; set-up: dose 25 mg/kg; outline: as §5
Mus musculus [33] = assay: Compound was evaluated for antitumor activity (T/C) in HT1376 carcinoma Xenograft, at a dosage 12.5 mg/kg on day 14; set-up: dose 12.5 mg/kg; outline: as §5

Work on “Acetato[2-(dimethylamino)methyl]phenyl-C,N]gold-(III)” yielded an RTV (Mus musculus [1]) of 724, an RTV (Mus musculus [2]) of 515 and an RTV (Mus musculus [3]) of 423. The T/C (Mus musculus [4]) was 1.43, the RTV (Mus musculus [5]) was 282 and the T/C (Mus musculus [6]) was 1.37. It also gave a T/C (Mus musculus [7]) of 0.8, an RTV (Mus musculus [8]) of 160 and a T/C (Mus musculus [9]) of 0.76. For the same substance, the RTV (Mus musculus [10]) was 1080, the T/C (Mus musculus [11]) was 0.6 and the RTV (Mus musculus [12]) was 379. For the same substance, the RTV (Mus musculus [13]) was 498, the RTV (Mus musculus [14]) was 200 and the RTV (Mus musculus [15]) was 870. For the same substance, the T/C (Mus musculus [16]) was 0.9, the RTV (Mus musculus [17]) was 671 and the RTV (Mus musculus [18]) was 258. For the same substance, the T/C (Mus musculus [19]) was 0.84, the RTV (Mus musculus [20]) was 673 and the RTV (Mus musculus [21]) was 316. The T/C (Mus musculus [22]) was 0.77, the T/C (Mus musculus [23]) was 0.9 and the T/C (Mus musculus [24]) was 1.03. It also gave an RTV (Mus musculus [25]) of 953, an RTV (Mus musculus [26]) of 481 and an RTV (Mus musculus [27]) of 258. For the same substance, the T/C (Mus musculus [28]) was 0.74, the RTV (Mus musculus [29]) was 1670 and the T/C (Mus musculus [30]) was 0.77. The RTV (Mus musculus [31]) was 173, the T/C (Mus musculus [32]) was 0.76 and the T/C (Mus musculus [33]) was 0.98.
